Compound activity from PubChem.
HIV Rev-RRE inh: HIV Rev-RRE protein-RNA interaction inhibition | Rev peptide-RRE RNA binding, FRET | actives 0.79% (n = 97,000) | AID 704 | inhibition, % at 8 µM | P05866;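 active = inhibition above the screen-wide mean plus 3 SD, cut at about 35% in these data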;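 note: 0% = median DMSO wells and 100% = median Neomycin B control wells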
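Assay system: Rev peptide and RRE RNA, both fluorescently labelled; times: 5 min preincubation and 15 min binding, 25 °C; detection: FRET, ex 480 nm, em 540 and 671 nm; read-out basis: % inhibition from 671/540 nm acceptor-to-donor ratio, scaled between controls; benchmarks: DMSO low control, neomycin B high control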
Plk1 PBD FP: Plk1 (human) PBD binding inhibition. P53350. Plk1 PBD phosphopeptide binding, fluorescence polarization. inhibition, %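 (tested at about 20 µM)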. actives 0.13% (n = 97,000). AID 693; in the data active = inhibition above about 34%, passing the limit was not always enough
Target sequence (P53350 whole entry, looked up): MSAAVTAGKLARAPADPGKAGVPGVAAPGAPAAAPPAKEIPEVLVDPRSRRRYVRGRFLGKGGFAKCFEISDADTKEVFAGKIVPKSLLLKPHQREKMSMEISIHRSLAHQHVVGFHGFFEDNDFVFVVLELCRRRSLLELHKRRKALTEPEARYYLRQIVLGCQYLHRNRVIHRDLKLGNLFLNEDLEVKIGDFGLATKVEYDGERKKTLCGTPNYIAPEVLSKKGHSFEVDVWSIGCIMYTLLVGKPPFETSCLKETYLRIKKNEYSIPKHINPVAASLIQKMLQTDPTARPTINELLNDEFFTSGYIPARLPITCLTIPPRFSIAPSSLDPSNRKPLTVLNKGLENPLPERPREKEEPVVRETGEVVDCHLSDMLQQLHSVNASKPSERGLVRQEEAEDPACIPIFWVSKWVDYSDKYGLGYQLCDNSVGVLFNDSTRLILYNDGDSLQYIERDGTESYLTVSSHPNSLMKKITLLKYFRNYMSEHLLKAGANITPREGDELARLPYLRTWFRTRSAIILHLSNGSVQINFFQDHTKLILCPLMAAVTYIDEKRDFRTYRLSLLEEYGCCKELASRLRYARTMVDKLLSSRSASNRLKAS
PostGolgi ctrl: yeast control strain growth, post-Golgi counter-screen; actives 5% (n = 98,000); inhibition, % at 10 µM; AID 738; efflux-deficient yeast background strain, growth absorbance A615, 16 h
PostGolgi yeast: growth inhibition of a yeast mutant, post-Golgi transport screen. post-Golgi transport phenotypic cell assay. AID 739. inhibition, % at 10 µM. actives 0.9% (n = 98,000);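 note: yeast cells grown in 1536-well plates; yeast grown about 18 h at 30C before absorbance read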
EphB4 ephrin blk: antagonists of human EphB4-ephrin-B2 interaction; P54760; EphB4 LBD / TNYL-RAW-Alexa532 peptide, fluorescence polarization; inhibition, % at 7 µM; actives 0.15% (n = 97,000);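 active = inhibition above the screen-wide mean inhibition plus 3 SD, cut at about 15% in these data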;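 note: 0% = DMSO wells and 100% = excess unlabeled TNYL-RAW peptide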
PLK1 kinase inh: PLK1 (human) kinase inhibition; P53350; recombinant PLK1 kinase, TR-FRET peptide phosphorylation; inhibition, % at 10 µM; actives 0.53% (n = 97,000); AID 619;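 active = inhibition of 50% or more in the single-concentration screen; inactive = inhibition below 50%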;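 note: 0% = DMSO max control and 100% = H-89 dihydrochloride min control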
Starred values were filed as active, the others as inactive; . = not tested or not shown. Hits are enriched below; roughly 6.4% of the tested compounds scored in any of these assays. Cut-off read from the data, not from the text of the source, unless noted: active = inhibition above about 30%; inactive = the rest.

SMILES | HIV Rev-RRE inh | Plk1 PBD FP | PostGolgi ctrl | PostGolgi yeast | EphB4 ephrin blk | PLK1 kinase inh
CCOC(=O)C1CCCN(c2ncnc3c2cnn3-c2cccc(C)c2)C1 (centres undefined) | 12 | -13 | 19 | 5 | 9 | -8
CC(C)N1C2OC(C3OC4C(O3)N(C(C)C)S(=O)(=O)N4C(C)C)OC2N(C(C)C)S1(=O)=O (centres undefined) | 5 | 5 | 96* | 104* | -6 | -1
COc1ccc(C(=O)n2c(-c3ccco3)nc3ccccc32)cc1 | 3 | -4 | 33* | 6 | -1 | -12
Cc1ccc(/C=C/C(=O)c2c(C)nc3ccccn23)cc1 | 3 | -15 | 33* | -2 | 9 | -9
COc1ccc(N2C(=O)C3CCCN3C2c2ccc(C)o2)cc1Cl (centres undefined) | 1 | -3 | 15 | -4 | -10 | -13
Cc1noc(NS(=O)(=O)c2ccc(NC(=O)CSc3nc4ccccc4[nH]3)cc2)c1C | 3 | 2 | 37* | -2 | -5 | -6
Cc1ccc(S(=O)(=O)NCCN=C(CN2CCCC2)NS(=O)(=O)c2ccc(C)cc2)cc1 | 8 | -16 | 32* | -2 | 1 | -7
C=CCNC(=O)c1onc(CSc2ccc(F)cc2)c1C(=O)NCCOC | 4 | -2 | 46* | 0 | 4 | -10
CS(=O)(=O)N(CC(=O)N1CCN(c2ccccc2)CC1)c1ccc(Cl)c(C(F)(F)F)c1 | 12 | -17 | 12 | -2 | -4 | -1
CCCCn1c(=O)c(Cc2ccccc2)c(O)c2ccccc21 | . | . | 7 | 0 | . | .
CCOc1ccc(NC(=O)C/C(N)=N/O)cc1 | 4 | 7 | -4 | 35* | 0 | -5
COc1ccc(C(=O)NN(C)c2nc(-c3ccccc3)nnc2C(F)(F)F)cc1 | 3 | -1 | 35* | 2 | -6 | -8
CCCn1c(SCC(=O)c2cc(C)c(C)cc2C)n[nH]c1=O | 6 | -16 | 4 | 2 | 1 | -5
O=C1CCCCCN1CSc1nc2ccccc2s1 | 2 | 7 | 46* | -6 | -8 | -4
CCN1CCc2c(sc(N)c2C#N)C1 | 69* | 8 | 11 | 2 | 6 | 6
CC(Sc1ccccc1)C(=O)Nc1ccccc1C(=O)N1CCOCC1 (centres undefined) | 9 | 0 | 16 | -2 | 5 | -1
Clc1ccc(/C=C/c2nc3ccccc3[nH]2)c(Cl)c1 | 8 | 14 | 75* | 24 | -2 | -17
CCOC(=O)C1CCN(C(=O)Cc2cccs2)CC1 | 3 | -10 | 36* | -4 | -5 | -12
CCOC(=O)N1CCN(C(=O)CN(c2ccc(Oc3ccccc3)cc2)S(C)(=O)=O)CC1 | 4 | -9 | 10 | -6 | 1 | 3
Cc1cc(C)c2nc(Cl)c(CN(Cc3ccco3)C(=O)Nc3ccccc3C)cc2c1 | 0 | 1 | 34* | 7 | 7 | -5
CN(C)C=Nc1nonc1-c1ncn[nH]1 | 5 | 8 | -1 | 0 | -4 | -9
Cc1nn(-c2ccccc2)c(Cl)c1C1C(C#N)=C(N)OC2=C1C(=O)CCC2 (centres undefined) | . | . | 5 | -5 | . | .
C/C(=N\NS(=O)(=O)c1ccc(C)cc1)c1ccc(C)s1 | 3 | -20 | 0 | -2 | -4 | -7
Cc1ccccc1N1CCN(Cc2cccc(C(=O)O)c2)CC1 | 6 | 6 | 11 | 17 | 6 | 2
COC(=O)c1c(C)cc(C)n2c1nc1ccccc12 | 4 | -15 | 7 | 3 | 0 | 3
CCc1ccc2c(COC(=O)c3n[nH]c4ccccc34)cc(=O)oc2c1 | 6 | -20 | 37* | -4 | -4 | -20
O=C(NC(C(=O)c1ccccc1)N1CCCCC1)c1ccccc1 (centres undefined) | . | . | -4 | 38* | . | .
Cc1[nH]c2c(C)cccc2c1CCNC(=O)c1ccc2c(c1[N+](=O)[O-])C(=O)c1ccccc1C2=O | -1 | 10 | 40* | 11 | 5 | 5
Cc1nc(N2CCC(C)CC2)c2c(C)c(C(=O)O)sc2n1 | 8 | -6 | 0 | 1 | 8 | -4
